Results published in ChEMBL document CHEMBL1122178, “N-Methylnalorphine: definition of N-allyl conformation for antagonism at the opiate receptor” (J Med Chem, 1982).

Legend:
[1] = target: T1, Opioid receptor (Mus musculus) (UniProt P42866+P32300+P33534); assay: Opioid receptors antagonist potency in reversing the effects of normorphine was determined in mouse isolated vas deferens; assay type: functional, tissue-based
[2] = target: T1, Opioid receptor (Mus musculus); assay: Opioid receptors antagonist potency in reversing the effects of Met5E was determined in mouse isolated vas deferens; assay type: functional, tissue-based
Procedure, shortened: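 Electrically stimulated mouse isolated vas deferens. Antagonism is measured against agonist-induced effects, with Met⁵-enkephalin as the δ agonist. Antagonist potency is expressed as pA₂.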

Opioid receptor [3] = target: T2, Opioid receptor (Mus musculus, UniProt P42866+P32300+P33534); assay: Concentration required to inhibit the stereospecific [3H]diprenorphine binding Opioid receptors in the presence of sodium(Na+) was determined in mouse isolated vas deferens; assay type: protein assay
Opioid receptor [4] = target: T2, Opioid receptor; assay: Concentration required to inhibit the stereospecific [3H]diprenorphine binding Opioid receptors in the absence of sodium(Na+) was determined in mouse isolated vas deferens; assay type: protein assay

T1 sequence (P32300 whole entry, looked up): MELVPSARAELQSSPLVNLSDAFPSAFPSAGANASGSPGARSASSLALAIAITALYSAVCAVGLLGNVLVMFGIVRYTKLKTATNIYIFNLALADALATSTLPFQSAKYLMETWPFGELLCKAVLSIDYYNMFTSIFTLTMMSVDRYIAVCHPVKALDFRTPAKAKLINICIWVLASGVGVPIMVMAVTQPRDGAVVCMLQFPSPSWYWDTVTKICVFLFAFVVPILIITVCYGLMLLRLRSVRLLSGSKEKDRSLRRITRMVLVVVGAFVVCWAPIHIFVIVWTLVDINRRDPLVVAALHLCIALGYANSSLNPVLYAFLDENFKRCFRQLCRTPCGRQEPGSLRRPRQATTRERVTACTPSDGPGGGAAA
T1 sequence (P33534 whole entry, looked up): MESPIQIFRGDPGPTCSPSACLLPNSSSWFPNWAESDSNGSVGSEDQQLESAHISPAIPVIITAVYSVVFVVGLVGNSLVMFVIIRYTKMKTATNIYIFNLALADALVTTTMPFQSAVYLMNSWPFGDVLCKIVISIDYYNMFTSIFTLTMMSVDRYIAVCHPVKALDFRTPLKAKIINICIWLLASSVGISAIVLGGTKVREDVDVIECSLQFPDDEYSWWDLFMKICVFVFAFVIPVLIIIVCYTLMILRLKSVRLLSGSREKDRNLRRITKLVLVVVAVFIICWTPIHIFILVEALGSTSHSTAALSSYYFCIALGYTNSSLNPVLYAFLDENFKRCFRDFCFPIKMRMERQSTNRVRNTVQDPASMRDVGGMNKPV
T1 sequence (P42866 whole entry, looked up): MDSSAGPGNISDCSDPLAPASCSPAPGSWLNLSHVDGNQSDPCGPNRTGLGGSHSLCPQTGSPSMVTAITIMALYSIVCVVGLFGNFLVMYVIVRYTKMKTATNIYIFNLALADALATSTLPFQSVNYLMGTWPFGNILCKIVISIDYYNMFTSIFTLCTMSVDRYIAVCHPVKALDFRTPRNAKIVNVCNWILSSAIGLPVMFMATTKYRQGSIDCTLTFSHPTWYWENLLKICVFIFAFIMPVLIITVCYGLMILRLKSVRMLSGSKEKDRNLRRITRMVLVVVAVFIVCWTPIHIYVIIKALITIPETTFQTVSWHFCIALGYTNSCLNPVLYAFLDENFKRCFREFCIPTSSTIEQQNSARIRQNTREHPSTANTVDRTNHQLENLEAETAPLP

Structure (SMILES) | Concentration [1] | Concentration [2] | IC50 (Opioid receptor [3]) | IC50 (Opioid receptor [4])
C=CCN1CC[C@]23c4c5ccc(O)c4O[C@H]2[C@@H](O)C=C[C@H]3[C@H]1C5 | 22.4 nM | 0.286 µM | – | –
C=CC[N+]1(C)CC[C@]23c4c5ccc(O)c4O[C@H]2[C@@H](O)C=CC3[C@H]1C5.[I-] (stereo in doubt; A) | – | – | 11.5 µM | 8.5 µM
C=CC[N+]1(C)CC[C@]23c4c5ccc(O)c4O[C@H]2[C@@H](O)C=CC3[C@H]1C5 (stereo in doubt; A) | 1250 nM | > 22 µM | – | –
C=CC[N+]1(C)CC[C@]23c4c5ccc(O)c4O[C@H]2[C@@H](O)C=CC3[C@H]1C5.[I-] (stereo in doubt; B) | – | – | 0.51 µM | 0.44 µM
C=CC[N+]1(C)CC[C@]23c4c5ccc(O)c4O[C@H]2[C@@H](O)C=CC3[C@H]1C5 (stereo in doubt; B) | 59.2 nM | 4.92 µM | – | –
